# Compound activity as filed in PubChem.
# An excerpt weighted towards active compounds, which were near 1.5% of everything screened.
# PKA-R2B act: activators of human PKA-R2B complex; activation, % at 11.4 µM; PKA-R2B holoenzyme dissociation, Cy5-IP20 fluorescence polarization; R2B truncated from residue 108, S112A mutant; 0% DMSO only, 100% 113 µM cGMP; 340,000 tested, 0.079% active; P22694+P31323;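 active = activation above a cutoff set at the mean over all compounds plus 3 SD, cut at about 18% in these data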;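 also: higher means more holoenzyme dissociation and a rise in polarization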
# Target sequence (P31323 whole entry, looked up, other chains not shown, the tested form may be a part): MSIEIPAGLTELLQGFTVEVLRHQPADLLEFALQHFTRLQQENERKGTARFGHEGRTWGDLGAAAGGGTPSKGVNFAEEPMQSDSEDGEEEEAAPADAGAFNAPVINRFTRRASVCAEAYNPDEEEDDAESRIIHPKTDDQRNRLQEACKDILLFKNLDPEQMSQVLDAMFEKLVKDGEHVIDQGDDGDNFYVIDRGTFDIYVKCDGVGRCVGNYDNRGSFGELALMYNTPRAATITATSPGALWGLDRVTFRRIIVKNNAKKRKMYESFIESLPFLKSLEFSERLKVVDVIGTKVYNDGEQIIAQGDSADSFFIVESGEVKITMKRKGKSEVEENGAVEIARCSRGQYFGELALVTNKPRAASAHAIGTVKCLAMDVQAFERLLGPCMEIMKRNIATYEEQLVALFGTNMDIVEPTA
# SIRT5 inh: sirtuin-5 (human) deacylase inhibition; 330,000 tested, 1.1% active; inhibition, % at 15 µM; Purified SirT5, succinyl-peptide AMC, trypsin-coupled fluorescence; AID 652115; Q9NXA8; in the data active = inhibition above about 15%; inconclusive = no clear call, values can overlap the other calls
# PKA-R1A activ: activates the PKA-R1A holoenzyme complex; P00514+P68181; PKA-R1A dissociation, Cy5-IP20 fluorescence polarization; scaled: DMSO 0%, 113 µM cGMP 100%; activation, % at 11.4 µM; 340,000 tested, 0.083% active;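 active = percent activation above the mean of all tested compounds plus 3 SD, cut at about 19% in these data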;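 also: higher means more PKAc released from R1A so a rise in polarization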
# S100A4 inh HTS: inhibitors of human S100A4 binding to myosin IIA peptide; P26447; S100A4/TAMRA-MyoIIA peptide fluorescence polarization; inhibition, % at 10.7 µM; 360,000 tested, 0.14% active; AID 652163;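 active = mean inhibition of at least 70% across replicates, with every replicate also reaching that level; inconclusive = mean inhibition reaches 70% but some replicates fall short; inactive = mean inhibition below 70%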
# Target sequence (P26447 whole entry, looked up): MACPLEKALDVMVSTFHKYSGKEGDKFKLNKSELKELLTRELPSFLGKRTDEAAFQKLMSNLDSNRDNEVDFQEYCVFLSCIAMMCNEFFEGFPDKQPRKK
#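 Material: S100A4 monomer protein | Medium: HEPES pH 7.2 with CaCl2, KCl, NaCl, DTT, Triton | Reagent: Labelled myosin peptide probe, 5 nM | Doses: One dose per compound | Times: 5 min incubation before reading | Benchmarks: Neutral control DMSO, positive control TFP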
# CRFR2-BP antag: antagonists of CRF-binding protein/CRF-R2 receptor complex. HEK293 CRF-R2/CRF-BP, CRF-induced calcium fluorescence. inhibition, % at 11.8 µM. 350,000 tested, 0.59% active;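 active = inhibition of the ligand-induced calcium signal above about 50% at the single tested concentration, limit read from the data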
# Numbers without * were called inactive; ? = inconclusive; nt = no result shown.
SMILES,PKA-R2B act,SIRT5 inh,PKA-R1A activ,S100A4 inh HTS,CRFR2-BP antag
O=C(C[C@@H]1CC[C@H]2[C@@H](COC[C@@H](O)CN2C(=O)c2ccncc2)O1)NC1Cc2ccccc2C1,nt,0,nt,1,nt
C[C@@H]1CN([C@@H](C)CO)C(=O)c2c(c3ccccc3n2C)-c2ccccc2CO[C@H]1CN(C)Cc1cccc(C(=O)Nc2ccccc2N)c1,nt,17*,nt,1,nt
CC(C)C#Cc1ccc2c(c1)O[C@H](CN(C)Cc1ccccc1)[C@H](C)CN([C@H](C)CO)S2(=O)=O,nt,16*,nt,1,nt
C[C@H](CO)N1C[C@H](C)[C@H](CN(C)Cc2ccc(-c3ccccc3)cc2)Oc2ccc(NC(=O)Cc3cn(C)c4ccccc34)cc2CC1=O,nt,11,nt,-25,nt
CN(C)/C=C1/Oc2c(ccc3ccccc23)C1=O,-2,-3,-2,-59,-7
CCCNC(=O)[C@H]1[C@H](CO)[C@H]2Cn3c(ccc(-c4ccc(F)cc4)c3=O)[C@H]2N1CC1CC1,nt,16*,nt,10,nt
O=C1c2cccc3c([N+](=O)[O-])ccc(c23)C(=O)N1O,-6,5,-1,-2,-6
O=S(=O)(c1ccc(F)cc1)N1CCCCN2[C@@H](CO)[C@@H](c3ccc(-c4ccccc4F)cc3)[C@@H]2C1,nt,16*,nt,1,nt
CCOC(=O)c1cc(C(C)C)sc1NC(=O)COC(=O)CCS(=O)(=O)c1ccccc1,-6,34*,-7,-3,1
O=C1NC(=S)S/C1=C\c1coc2ccc(O)cc2c1=O,4,6,7,4,96*
CO[C@H]1CC[C@H]2CCN(C)C(=O)[C@@H](C)[C@H](OC)CN(C)C(=O)c3cc(C#N)ccc3OC[C@H]1O2,nt,7,nt,98*,nt
C[C@H](O)C#Cc1cnc2c(c1)C(=O)N([C@H](C)CO)C[C@@H](C)[C@@H](CN(C)C(=O)c1ccncc1)O2,nt,-4,nt,7,nt
O=C(Nc1ccc(F)cc1)N[C@H]1CC[C@H](CCn2cc(-c3ccc(F)cc3)nn2)O[C@H]1CO,nt,-1,nt,9,nt
O=C(NCc1ccccc1)[C@@H]1[C@@H](CO)[C@@H]2Cn3c(cccc3=O)[C@H]1N2Cc1cccnc1,nt,4,nt,5,nt
COC1=C(Br)C(=O)c2ncccc2C1=O,5,4,3,13,58*
C[C@@H]1CN([C@H](C)CO)C(=O)c2cccc(NS(=O)(=O)c3cccs3)c2O[C@@H]1CN(C)S(=O)(=O)c1ccc(F)cc1,nt,-4,nt,-28,nt
O=C(Nc1ccccc1)N1CC(=O)N2[C@H](CO)[C@H](c3ccc(C#CC4CCCC4)cc3)[C@H]2C1,nt,-1,nt,-3,nt
CCNC(=O)[C@@H]1[C@@H](CO)[C@@H]2Cn3c(ccc(/C=C/c4ccccc4)c3=O)[C@H]1N2C(=O)C1CCCC1,nt,-78,nt,15,nt
COc1ccc2c3c(n(C)c2c1)[C@H](CO)N(C(=O)CN(C)C)CC31CCN(C(=O)C2CCC2)CC1,nt,nt,nt,-7,nt
CN1C(=O)c2cc(NC(=O)C3CCCC3)ccc2OC[C@@H]2O[C@@H](CC(=O)NCc3ccccc3F)CC[C@H]21,nt,-7,nt,-4,nt
C[C@@H](NC(=O)C[C@@H]1CC[C@H](NC(=O)C2CCC2)[C@H](CO)O1)c1ccccc1,nt,7,nt,107*,nt
C[C@H]1CN([C@@H](C)CO)C(=O)CCCn2nncc2CO[C@H]1CN(C)Cc1cccc(O)c1,nt,-2,nt,-6,nt
C[C@@H]1CN([C@@H](C)CO)C(=O)c2cc(NC(=O)C3CCCCC3)ccc2O[C@@H]1CN(C)C(=O)Nc1ccc(C(F)(F)F)cc1,nt,6,nt,-3,nt
O=C(Nc1ccccc1N1CCCC1)c1ccc(Br)o1,-14,nt,-10,nt,4
Cc1ccc(S(=O)(=O)N2c3ccccc3OCC2c2ccccc2)cc1 (stereo not drawn),0,nt,-2,nt,50*
SMILES,PKA-R2B act,SIRT5 inh,PKA-R1A activ,S100A4 inh HTS,CRFR2-BP antag
C[C@@H]1CN([C@H](C)CO)C(=O)c2cc(NS(=O)(=O)c3ccc(F)cc3)ccc2O[C@@H](C)CCCCO[C@@H]1CN(C)C(=O)NC1CCCCC1,nt,9,nt,120*,nt
CCCN1C[C@@H](C)[C@@H](OC)CN(C)C(=O)c2ccc(NC(=O)c3ccccc3)cc2OC[C@@H]1C,nt,-11,nt,11,nt
Cc1ccc(S(=O)(=O)Oc2ccc(/C=C3\C(=N)N4N=C(S(C)(=O)=O)SC4=NC3=O)cc2)cc1,5,12,-2,-13,-10
C[C@H]1CN([C@@H](C)CO)S(=O)(=O)c2ccc(C#Cc3ccc(F)cc3)cc2O[C@H]1CN(C)C(=O)NC1CCCCC1,nt,20*,nt,-4,nt
CC(C)NC(=O)N[C@@H]1CC[C@@H](CC(=O)NCc2ccc(Oc3ccccc3)cc2)O[C@H]1CO,nt,4,nt,7,nt
CC(=O)c1cccc(NC(=O)C2CCCN2S(=O)(=O)c2ccccc2C(F)(F)F)c1 (stereo not drawn),8,nt,7,6,19
O=[N+]([O-])c1cccnc1Sc1ccc(Cl)cc1,9,-1,0,-5,61*
Cc1ccc(S(=O)(=O)N[C@H]2CC[C@@H](CCn3cc(C4CCCC4)nn3)O[C@H]2CO)cc1,nt,0,nt,0,nt
Cc1ccccc1-c1ccc([C@H]2[C@@H](CO)N3CCCCN(C(=O)Nc4ccccc4)C[C@@H]23)cc1,nt,1,nt,-3,nt
COc1cccc(NC(=O)N(C)C[C@H]2Oc3cc(-c4ccccc4F)ccc3S(=O)(=O)N([C@H](C)CO)C[C@H]2C)c1,nt,16*,nt,-7,nt
Cc1cccc(CN(C)C[C@@H]2OCc3cnnn3CCCC(=O)N([C@H](C)CO)C[C@@H]2C)c1,nt,15*,nt,4,nt
CCn1nc(C)cc1-c1nnc(SCC(=O)Nc2ccccc2)n1CCCOC,-8,-2,-6,-2,0
CN(C)c1ccc(C=Cc2nccc3ccccc23)cc1,nt,-1,nt,88*,nt
O=C(Nc1ccc(F)cc1)N[C@H]1C=C[C@H](CC(=O)N2CCOCC2)O[C@H]1CO,nt,-1,nt,10,nt
Cc1ccc(CNC(=O)C2CCCN(c3nc4ccsc4c(=O)s3)C2)cc1 (stereo not drawn),4,18*,-4,-8,-8
C[C@H]1CN([C@@H](C)CO)S(=O)(=O)c2ccc(C#Cc3ccccc3)cc2O[C@H]1CN(C)S(C)(=O)=O,nt,0,nt,-10,nt
Cc1ccc(S(=O)(=O)N(C)C[C@H]2Oc3c(NC(=O)Nc4ccc(F)cc4)cccc3C(=O)N([C@H](C)CO)C[C@@H]2C)cc1,nt,-1,nt,-2,nt
